Tests used:
[1] = Cytotoxicity against human FADD-deficient Jurkat I 2.1 cells assessed as reduction in cell viability at 10 uM measured after 24 hrs by MTS assay; format: cell-based; conditions: jurkat i 2.1, 24 h
[2] = molecular target: Serine/threonine-protein kinase pim-1 (Homo sapiens, UniProt P11309); assay: Inhibition of recombinant human PIM1 expressed in bacterial expression system using histone H1 as substrate by ADP-glo assay
[3] = molecular target: Receptor-interacting serine/threonine-protein kinase 3 (Homo sapiens, UniProt Q9Y572); assay: Inhibition of recombinant human RIPK3 expressed in baculovirus infected Sf9 insect cells using myelin basic protein as substrate by ADP-Glo assay
[4] = molecular target: Cyclin-dependent kinase 5/CDK5 activator 1 (Homo sapiens, UniProt Q00535); assay: Inhibition of human recombinant CDK5/p25 expressed in bacterial expression using histone H1 as substrate by ADP-glo assay
[5] = molecular target: T1, Receptor-interacting serine/threonine-protein kinase 1 (Homo sapiens, UniProt Q13546); assay: (§1) Inhibition of recombinant human RIPK1 kinase domain (8 to 322 residues) using myelin basic protein as substrate measured after 120 mins by [gamma-32P]ATP based scintillation counting method
T1 sequence (Q13546 whole entry): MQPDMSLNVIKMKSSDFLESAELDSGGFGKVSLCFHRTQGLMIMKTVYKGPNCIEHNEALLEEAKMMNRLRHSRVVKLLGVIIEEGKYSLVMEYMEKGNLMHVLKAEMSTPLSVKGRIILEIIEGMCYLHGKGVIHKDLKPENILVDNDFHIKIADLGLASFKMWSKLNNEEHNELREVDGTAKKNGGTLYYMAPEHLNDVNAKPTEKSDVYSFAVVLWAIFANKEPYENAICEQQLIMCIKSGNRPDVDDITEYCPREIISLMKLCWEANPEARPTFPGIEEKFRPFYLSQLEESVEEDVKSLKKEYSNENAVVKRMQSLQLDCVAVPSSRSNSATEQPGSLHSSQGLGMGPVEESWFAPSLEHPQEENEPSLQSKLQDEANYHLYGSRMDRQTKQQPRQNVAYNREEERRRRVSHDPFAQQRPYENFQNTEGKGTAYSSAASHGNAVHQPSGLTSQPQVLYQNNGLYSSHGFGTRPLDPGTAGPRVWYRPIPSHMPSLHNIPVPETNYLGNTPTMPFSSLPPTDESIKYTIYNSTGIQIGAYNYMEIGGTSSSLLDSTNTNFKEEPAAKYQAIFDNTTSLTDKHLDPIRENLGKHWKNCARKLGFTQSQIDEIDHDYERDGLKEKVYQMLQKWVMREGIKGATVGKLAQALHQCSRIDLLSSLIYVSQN

[6] = molecular target: T2, Receptor-interacting serine/threonine-protein kinase 1 (Homo sapiens) (UniProt Q13546); assay: as §1
T2 sequence (whole entry): T1 sequence (Q13546 whole entry)

TERT-RPE1 = assay: Cytotoxicity against human TERT-RPE1 cells assessed as increase in LDH release at 0.01 to 50 uM measured after 24 hrs by CyQUANT reagent based assay; format: cell-based; conditions: tert-rpe1, 24 h, dose 0.01-50 µM
Outline: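 hTERT RPE-1 cells (DMEM-F12-Glutamax, 10% FCS, 37 °C, 5% CO2) exposed 24 h to compound from 0.01 to 50 μM; viability measured.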

CDK9/cyclin T1 = CDK9/cyclin T1 (Homo sapiens, UniProt P50750); assay: Inhibition of human recombinant CDK9/cyclin T expressed in baculovirus infected Sf9 insect cells using YSPTSPSYSPTSPSYSPTSPSKKKK as substrate by ADP-glo assay
[7] = molecular target: T3, Tyrosine-protein kinase JAK3 (Homo sapiens, UniProt P52333); assay: Inhibition of recombinant human JAK3 C-terminal domain (781 to 1124 residues) expressed in baculovirus infected Sf9 insect cells using GGEEEEYFELVKKKK as substrate by ADP-glo assay
T3 sequence (P52333 whole entry): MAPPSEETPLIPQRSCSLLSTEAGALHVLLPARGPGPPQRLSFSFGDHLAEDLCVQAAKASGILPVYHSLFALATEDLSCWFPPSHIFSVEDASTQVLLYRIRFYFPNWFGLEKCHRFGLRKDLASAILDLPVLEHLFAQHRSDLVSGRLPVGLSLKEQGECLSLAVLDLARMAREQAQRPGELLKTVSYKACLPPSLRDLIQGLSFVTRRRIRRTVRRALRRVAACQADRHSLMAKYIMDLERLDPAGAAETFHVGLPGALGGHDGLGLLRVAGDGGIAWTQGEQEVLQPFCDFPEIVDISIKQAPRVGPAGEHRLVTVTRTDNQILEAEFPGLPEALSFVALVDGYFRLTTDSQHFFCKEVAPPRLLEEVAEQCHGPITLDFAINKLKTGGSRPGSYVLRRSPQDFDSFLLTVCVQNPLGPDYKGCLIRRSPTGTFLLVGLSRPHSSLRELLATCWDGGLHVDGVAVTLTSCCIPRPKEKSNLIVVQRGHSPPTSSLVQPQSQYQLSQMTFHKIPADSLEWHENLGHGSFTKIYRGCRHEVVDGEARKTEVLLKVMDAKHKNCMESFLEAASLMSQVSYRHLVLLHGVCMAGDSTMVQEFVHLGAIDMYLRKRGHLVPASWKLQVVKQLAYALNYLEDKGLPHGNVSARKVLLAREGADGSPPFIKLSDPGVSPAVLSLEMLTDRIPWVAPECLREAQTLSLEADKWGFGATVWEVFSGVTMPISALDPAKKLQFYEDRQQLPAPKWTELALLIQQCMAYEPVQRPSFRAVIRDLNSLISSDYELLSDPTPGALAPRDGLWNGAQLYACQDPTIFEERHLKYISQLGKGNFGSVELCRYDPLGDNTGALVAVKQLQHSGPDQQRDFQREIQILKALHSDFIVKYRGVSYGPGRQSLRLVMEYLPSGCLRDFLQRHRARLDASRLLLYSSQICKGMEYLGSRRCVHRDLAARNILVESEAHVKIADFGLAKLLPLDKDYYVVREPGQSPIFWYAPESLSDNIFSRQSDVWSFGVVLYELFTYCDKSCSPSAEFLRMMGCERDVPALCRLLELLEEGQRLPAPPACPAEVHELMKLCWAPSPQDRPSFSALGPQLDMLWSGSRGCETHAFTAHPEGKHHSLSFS

[8] = molecular target: Dual specificity protein kinase CLK1 (Mus musculus, UniProt P22518); assay: Inhibition of mouse recombinant CLK1 expressed in bacterial expression system using GRSRSRSRSRSR as substrate by ADP-glo assay
[9] = molecular target: Casein kinase I isoform epsilon (Homo sapiens, UniProt P49674); assay: Inhibition of recombinant human CK1epsilon expressed in baculovirus infected Sf9 insect cells using RRKHAAIGSpAYSITA as substrate by ADP-glo assay
[10] = molecular target: T2, Receptor-interacting serine/threonine-protein kinase 1 (Homo sapiens); assay: Inhibition of RIPK1 in human FADD-deficient Jurkat I 2.1 cells assessed as protection against TNFalpha-induced necroptosis measured after 24 hrs by MTS assay
Aurora kinase B = Aurora kinase B (Homo sapiens, UniProt Q96GD4); assay: Inhibition of recombinant human AURKB expressed in baculovirus infected Sf9 insect cells using myelin basic protein as substrate by ADP-Glo assay
CDK2/Cyclin A2 = CDK2/Cyclin A2 (Homo sapiens, UniProt P24941); assay: Inhibition of human CDK2/cyclin A using histone H1 as substrate by ADP-glo assay; format: protein-complex assay

Receptor-interacting serine/threonine-protein kinase 3, sequence (Q9Y572 whole entry): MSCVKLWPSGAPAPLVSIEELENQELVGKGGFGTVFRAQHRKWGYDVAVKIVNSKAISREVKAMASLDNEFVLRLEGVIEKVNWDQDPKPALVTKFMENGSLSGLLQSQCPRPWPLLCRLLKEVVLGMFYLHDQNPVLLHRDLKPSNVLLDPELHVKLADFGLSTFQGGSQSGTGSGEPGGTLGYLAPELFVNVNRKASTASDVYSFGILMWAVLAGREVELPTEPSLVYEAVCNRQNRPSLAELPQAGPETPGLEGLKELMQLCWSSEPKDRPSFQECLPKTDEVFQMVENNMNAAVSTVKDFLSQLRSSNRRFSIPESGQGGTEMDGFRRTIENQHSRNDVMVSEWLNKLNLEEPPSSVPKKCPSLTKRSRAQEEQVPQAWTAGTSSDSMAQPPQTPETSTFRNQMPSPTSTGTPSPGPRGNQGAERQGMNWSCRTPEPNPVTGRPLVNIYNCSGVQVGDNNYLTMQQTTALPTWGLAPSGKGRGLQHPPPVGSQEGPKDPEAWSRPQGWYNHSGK
Aurora kinase B, sequence (Q96GD4 whole entry): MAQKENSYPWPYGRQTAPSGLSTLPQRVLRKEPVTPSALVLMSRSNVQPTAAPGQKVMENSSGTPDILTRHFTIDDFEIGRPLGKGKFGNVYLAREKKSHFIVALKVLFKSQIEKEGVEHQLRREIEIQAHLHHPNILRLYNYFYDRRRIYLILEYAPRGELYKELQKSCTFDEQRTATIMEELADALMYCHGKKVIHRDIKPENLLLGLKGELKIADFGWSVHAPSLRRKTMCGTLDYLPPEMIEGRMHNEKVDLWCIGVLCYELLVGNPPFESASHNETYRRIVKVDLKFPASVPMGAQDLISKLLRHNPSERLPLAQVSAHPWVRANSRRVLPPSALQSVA
Dual specificity protein kinase CLK1, sequence (P22518 whole entry, canonical isoform): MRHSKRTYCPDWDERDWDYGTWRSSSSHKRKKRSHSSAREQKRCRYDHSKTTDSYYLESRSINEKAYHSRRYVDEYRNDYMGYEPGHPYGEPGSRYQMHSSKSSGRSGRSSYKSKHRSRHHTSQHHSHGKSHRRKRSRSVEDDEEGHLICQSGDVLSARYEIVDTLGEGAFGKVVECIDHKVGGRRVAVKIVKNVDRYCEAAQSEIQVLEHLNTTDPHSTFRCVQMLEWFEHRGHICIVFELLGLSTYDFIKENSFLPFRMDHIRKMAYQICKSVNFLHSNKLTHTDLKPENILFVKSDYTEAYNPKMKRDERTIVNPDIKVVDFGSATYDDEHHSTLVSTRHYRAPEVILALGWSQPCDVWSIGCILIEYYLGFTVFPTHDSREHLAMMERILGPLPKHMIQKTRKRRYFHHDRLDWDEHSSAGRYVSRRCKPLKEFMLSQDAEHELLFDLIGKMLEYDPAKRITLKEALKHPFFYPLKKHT
Casein kinase I isoform epsilon, sequence (P49674 whole entry, canonical isoform): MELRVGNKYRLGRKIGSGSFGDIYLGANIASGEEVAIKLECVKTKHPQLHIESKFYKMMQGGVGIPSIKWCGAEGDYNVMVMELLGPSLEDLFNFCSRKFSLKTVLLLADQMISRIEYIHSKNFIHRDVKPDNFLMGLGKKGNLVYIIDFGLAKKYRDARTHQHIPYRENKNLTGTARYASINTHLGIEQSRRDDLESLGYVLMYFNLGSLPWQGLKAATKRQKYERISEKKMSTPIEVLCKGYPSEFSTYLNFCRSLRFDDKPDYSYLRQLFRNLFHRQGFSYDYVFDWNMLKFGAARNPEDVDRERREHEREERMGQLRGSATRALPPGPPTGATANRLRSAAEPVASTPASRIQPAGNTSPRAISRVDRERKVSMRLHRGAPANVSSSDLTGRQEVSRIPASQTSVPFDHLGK
CDK9/cyclin T1, sequence (O60563 whole entry, the tested form may be a part): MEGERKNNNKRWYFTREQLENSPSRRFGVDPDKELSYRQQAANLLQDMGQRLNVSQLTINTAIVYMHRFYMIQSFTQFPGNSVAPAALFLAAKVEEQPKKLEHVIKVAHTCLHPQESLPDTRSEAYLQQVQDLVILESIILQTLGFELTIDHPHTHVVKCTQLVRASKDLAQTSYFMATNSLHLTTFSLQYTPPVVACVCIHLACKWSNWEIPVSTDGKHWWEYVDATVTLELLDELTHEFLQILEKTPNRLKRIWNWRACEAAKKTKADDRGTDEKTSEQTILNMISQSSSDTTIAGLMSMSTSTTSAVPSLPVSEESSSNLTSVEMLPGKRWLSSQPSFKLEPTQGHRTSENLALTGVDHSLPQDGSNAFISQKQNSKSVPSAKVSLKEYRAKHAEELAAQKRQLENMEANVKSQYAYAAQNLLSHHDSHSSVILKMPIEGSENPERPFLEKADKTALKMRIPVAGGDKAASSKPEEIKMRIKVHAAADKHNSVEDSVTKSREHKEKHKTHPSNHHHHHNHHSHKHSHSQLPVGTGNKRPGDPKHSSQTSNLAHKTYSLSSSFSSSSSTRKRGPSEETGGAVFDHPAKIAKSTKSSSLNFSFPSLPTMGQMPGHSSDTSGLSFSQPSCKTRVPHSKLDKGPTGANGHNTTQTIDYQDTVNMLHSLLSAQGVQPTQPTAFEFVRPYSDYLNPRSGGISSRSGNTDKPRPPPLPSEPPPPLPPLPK
CDK9/cyclin T1, sequence (P50750 whole entry, the tested form may be a part): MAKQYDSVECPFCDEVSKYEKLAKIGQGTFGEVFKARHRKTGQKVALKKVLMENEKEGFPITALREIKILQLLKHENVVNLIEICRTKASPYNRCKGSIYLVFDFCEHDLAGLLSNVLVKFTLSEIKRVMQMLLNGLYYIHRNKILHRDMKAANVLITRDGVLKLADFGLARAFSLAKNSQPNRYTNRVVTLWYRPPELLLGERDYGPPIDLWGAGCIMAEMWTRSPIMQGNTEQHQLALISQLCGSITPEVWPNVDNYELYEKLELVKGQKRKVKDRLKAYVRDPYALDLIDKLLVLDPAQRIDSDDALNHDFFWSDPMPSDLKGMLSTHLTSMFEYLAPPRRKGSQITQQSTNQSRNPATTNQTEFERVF
Cyclin-dependent kinase 5/CDK5 activator 1, sequence (Q00535 whole entry, the tested form may be a part): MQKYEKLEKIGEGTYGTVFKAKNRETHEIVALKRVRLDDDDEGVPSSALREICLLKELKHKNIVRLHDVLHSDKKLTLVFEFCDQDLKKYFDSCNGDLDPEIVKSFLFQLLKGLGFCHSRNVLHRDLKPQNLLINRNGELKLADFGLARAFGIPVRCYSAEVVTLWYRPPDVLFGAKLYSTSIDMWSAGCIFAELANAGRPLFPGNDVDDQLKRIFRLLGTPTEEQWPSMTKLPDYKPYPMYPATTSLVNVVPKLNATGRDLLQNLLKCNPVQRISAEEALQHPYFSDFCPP
Cyclin-dependent kinase 5/CDK5 activator 1, sequence (Q15078 whole entry, further chain, the tested form may be a part): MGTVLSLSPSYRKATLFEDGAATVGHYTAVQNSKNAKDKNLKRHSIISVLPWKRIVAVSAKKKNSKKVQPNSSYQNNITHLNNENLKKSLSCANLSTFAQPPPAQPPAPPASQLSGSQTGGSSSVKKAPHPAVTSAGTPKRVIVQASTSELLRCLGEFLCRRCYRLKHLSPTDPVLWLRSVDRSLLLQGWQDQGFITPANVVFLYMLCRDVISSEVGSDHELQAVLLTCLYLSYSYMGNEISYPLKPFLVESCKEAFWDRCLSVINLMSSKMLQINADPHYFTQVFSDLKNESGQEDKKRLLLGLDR
Serine/threonine-protein kinase pim-1, sequence (P11309 whole entry): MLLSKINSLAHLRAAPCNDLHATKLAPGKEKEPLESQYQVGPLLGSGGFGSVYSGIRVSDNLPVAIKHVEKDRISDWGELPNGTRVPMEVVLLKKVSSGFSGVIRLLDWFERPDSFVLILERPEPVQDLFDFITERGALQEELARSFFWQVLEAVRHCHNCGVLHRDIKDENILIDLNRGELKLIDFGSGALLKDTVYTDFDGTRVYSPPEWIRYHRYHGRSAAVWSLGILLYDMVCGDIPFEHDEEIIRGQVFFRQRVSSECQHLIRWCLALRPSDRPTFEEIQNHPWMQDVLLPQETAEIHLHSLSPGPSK

| IC50 [2] [µM] | IC50 [3] [µM] | IC50 [4] [µM] | IC50 [5] [µM] | inhibition [6] | IC50 (CDK9/cyclin T1) [µM] | IC50 [7] [µM] | IC50 [8] [µM] | IC50 [9] [µM] | IC50 (Aurora kinase B) [µM] | IC50 (CDK2/Cyclin A2) [µM] | SMILES | Activity [1] | Activity (TERT-RPE1) | inhibition [10] |
| --- | --- | --- | --- | --- | --- | --- | --- | --- | --- | --- | --- | --- | --- | --- |
| > 10 | > 10 | > 10 | 12.1 | Dose-dependent effect | 0.48 | > 10 | 0.8 | > 10 | > 10 | > 10 | CCCCNc1nc2ccc([N+](=O)[O-])cc2[nH]1 | Non-Toxic | Non-Toxic | Dose-dependent effect |
| > 10 | > 10 | > 10 | 2.89 | Dose-dependent effect | > 10 | > 10 | > 10 | > 10 | > 10 | > 10 | CCCCNc1nc2cc([N+](=O)[O-])ccc2s1 | Non-Toxic | Non-Toxic | Dose-dependent effect |

Reference: ChEMBL document CHEMBL4765378, “Discovery of simplified benzazole fragments derived from the marine benzosceptrin B as necroptosis inhibitors involving the receptor interacting protein Kinase-1” (Eur J Med Chem, 2020)
